Test results taken from ChEMBL document CHEMBL1155459, “On-bead screening of a combinatorial fumaric acid derived peptide library yields antiplasmodial cysteine protease inhibitors with unusual peptide sequences” (J Med Chem, 2009).
Peptide text beside a SMILES is read from it.

Assays:
[1] = Inhibition of Plasmodium falciparum falcipain-2 after 12 hrs by fluorescence spectroscopy-based on-bead assay; design: concentration or dose not given beside the values; settings: concentration not given here
Outline: (§1)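 Library members on resin (PEGA, theoretical loading 0.40 mmol/g; added as DMSO suspension, 0.64 mM final inhibitor) preincubated with enzyme 12 h, then Cbz-Phe-Arg-AMC 40 μM added; AMC release followed by fluorescence (ex 380/em 460 nm). Kinetics compared with inhibitor-free amino-PEGA resin.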

[2] = target: Rhodesain (Trypanosoma brucei rhodesiense) (UniProt Q95PM0); assay: Inhibition of Trypanosoma brucei rhodesiense rhodesain after 12 hrs by fluorescence spectroscopy-based on-bead assay; design: concentration or dose not given beside the values; settings: concentration not given here; outline: as §1
Sequence of Rhodesain (Trypanosoma brucei rhodesiense) (Q95PM0 1-450): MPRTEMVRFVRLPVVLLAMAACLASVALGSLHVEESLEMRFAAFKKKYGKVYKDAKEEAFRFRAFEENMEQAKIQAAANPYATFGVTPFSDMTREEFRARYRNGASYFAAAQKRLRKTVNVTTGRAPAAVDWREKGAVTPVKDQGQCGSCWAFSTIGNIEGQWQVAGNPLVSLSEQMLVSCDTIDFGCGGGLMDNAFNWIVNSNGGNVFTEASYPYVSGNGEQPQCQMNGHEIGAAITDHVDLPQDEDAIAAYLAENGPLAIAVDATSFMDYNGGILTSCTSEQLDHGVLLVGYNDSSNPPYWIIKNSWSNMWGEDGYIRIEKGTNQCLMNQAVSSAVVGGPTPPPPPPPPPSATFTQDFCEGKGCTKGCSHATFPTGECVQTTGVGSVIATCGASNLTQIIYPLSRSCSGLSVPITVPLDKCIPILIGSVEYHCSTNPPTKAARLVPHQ

Structure (SMILES)	inhibition [1]	inhibition [2]
CC(C)C[C@H](NC(=O)[C@@H](NC(=O)[C@H](CCC(N)=O)NC(=O)/C=C/C(=O)NCC(=O)NCC(=O)N[C@@H](Cc1ccccc1)C(=O)O)c1ccccc1)C(=O)N[C@H](C(N)=O)C(C)C (HELM PEPTIDE1{[O=C(/C=C/C(=O)[*:2])NCC(=O)NCC(=O)N[C@@H](Cc1ccccc1)C(=O)O].Q.[Phg].L.V.[am]}$$$$V2.0)	50%	62%
CC[C@H](C)[C@H](NC(=O)[C@H](CC(N)=O)NC(=O)/C=C/C(=O)N[C@@H](C)C(=O)NCC(=O)N[C@@H](Cc1ccccc1)C(=O)O)C(=O)N[C@@H](C)C(=O)N[C@H](C(N)=O)C(C)C (HELM PEPTIDE1{[C[C@H](NC(=O)/C=C/C(=O)[*:2])C(=O)NCC(=O)N[C@@H](Cc1ccccc1)C(=O)O].N.I.A.V.[am]}$$$$V2.0)	38%	17%
CC[C@H](C)[C@H](NC(=O)[C@H](CCC(N)=O)NC(=O)/C=C/C(=O)N[C@@H](C)C(=O)NCC(=O)N[C@@H](Cc1ccccc1)C(=O)O)C(=O)N[C@H](C(=O)N[C@H](C(N)=O)C(C)C)C(C)C (HELM PEPTIDE1{[C[C@H](NC(=O)/C=C/C(=O)[*:2])C(=O)NCC(=O)N[C@@H](Cc1ccccc1)C(=O)O].Q.I.V.V.[am]}$$$$V2.0)	54%	38%
CC(C)[C@H](NC(=O)[C@@H](NC(=O)[C@H](Cc1ccccc1)NC(=O)[C@H](Cc1ccccc1)NC(=O)/C=C/C(=O)NCC(=O)NCC(=O)N[C@@H](Cc1ccccc1)C(=O)O)C(C)C)C(N)=O (HELM PEPTIDE1{[O=C(/C=C/C(=O)[*:2])NCC(=O)NCC(=O)N[C@@H](Cc1ccccc1)C(=O)O].F.F.V.V.[am]}$$$$V2.0)	60%	51%
CC(=O)NC[C@H](NC(=O)/C=C/C(=O)N[C@@H](C)C(=O)NCC(=O)N[C@@H](Cc1ccccc1)C(=O)O)C(=O)N[C@@H](Cc1ccccc1)C(=O)N[C@H](C(=O)N[C@H](C(N)=O)C(C)C)C(C)C (HELM PEPTIDE1{[C[C@H](NC(=O)/C=C/C(=O)[*:2])C(=O)NCC(=O)N[C@@H](Cc1ccccc1)C(=O)O].[O=C([C@H](CN[*:3])N[*:1])[*:2]].F.V.V.[am]}|PEPTIDE2{[ac]}$PEPTIDE1,PEPTIDE2,2:R3-1:R2$$$V2.0)	32%	44%
CC[C@H](C)[C@H](NC(=O)[C@H](CNC(C)=O)NC(=O)/C=C/C(=O)NCC(=O)NCC(=O)N[C@@H](Cc1ccccc1)C(=O)O)C(=O)N[C@@H](CC(C)C)C(=O)N[C@H](C(N)=O)C(C)C (HELM PEPTIDE1{[O=C(/C=C/C(=O)[*:2])NCC(=O)NCC(=O)N[C@@H](Cc1ccccc1)C(=O)O].[O=C([C@H](CN[*:3])N[*:1])[*:2]].I.L.V.[am]}|PEPTIDE2{[ac]}$PEPTIDE1,PEPTIDE2,2:R3-1:R2$$$V2.0)	33%	60%
CC(C)[C@H](NC(=O)[C@@H](NC(=O)[C@H](Cc1ccccc1)NC(=O)[C@H](CCC(N)=O)NC(=O)/C=C/C(=O)N[C@@H](C)C(=O)NCC(=O)N[C@@H](Cc1ccccc1)C(=O)O)C(C)C)C(N)=O (HELM PEPTIDE1{[C[C@H](NC(=O)/C=C/C(=O)[*:2])C(=O)NCC(=O)N[C@@H](Cc1ccccc1)C(=O)O].Q.F.V.V.[am]}$$$$V2.0)	58%	45%
CC(C)[C@H](NC(=O)[C@H](C)NC(=O)[C@@H](NC(=O)[C@H](CCC(N)=O)NC(=O)/C=C/C(=O)NCC(=O)NCC(=O)N[C@@H](Cc1ccccc1)C(=O)O)c1ccccc1)C(N)=O (HELM PEPTIDE1{[O=C(/C=C/C(=O)[*:2])NCC(=O)NCC(=O)N[C@@H](Cc1ccccc1)C(=O)O].Q.[Phg].A.V.[am]}$$$$V2.0)	34%	17%
CC[C@H](C)[C@H](NC(=O)[C@H](Cc1ccccc1)NC(=O)/C=C/C(=O)NCC(=O)NCC(=O)N[C@@H](Cc1ccccc1)C(=O)O)C(=O)N[C@@H](C)C(=O)N[C@H](C(N)=O)C(C)C (HELM PEPTIDE1{[O=C(/C=C/C(=O)[*:2])NCC(=O)NCC(=O)N[C@@H](Cc1ccccc1)C(=O)O].F.I.A.V.[am]}$$$$V2.0)	52%	30%
CC(C)[C@H](NC(=O)[C@@H](NC(=O)[C@@H](NC(=O)[C@H](CCC(N)=O)NC(=O)/C=C/C(=O)N[C@@H](C)C(=O)NCC(=O)N[C@@H](Cc1ccccc1)C(=O)O)c1ccccc1)C(C)C)C(N)=O (HELM PEPTIDE1{[C[C@H](NC(=O)/C=C/C(=O)[*:2])C(=O)NCC(=O)N[C@@H](Cc1ccccc1)C(=O)O].Q.[Phg].V.V.[am]}$$$$V2.0)	46%	34%
CC[C@H](C)[C@H](NC(=O)[C@H](C)NC(=O)/C=C/C(=O)N[C@@H](C)C(=O)NCC(=O)N[C@@H](Cc1ccccc1)C(=O)O)C(=O)N[C@H](C(=O)N[C@H](C(N)=O)C(C)C)C(C)C (HELM PEPTIDE1{[C[C@H](NC(=O)/C=C/C(=O)[*:2])C(=O)NCC(=O)N[C@@H](Cc1ccccc1)C(=O)O].A.I.V.V.[am]}$$$$V2.0)	30%	34%
CC(C)[C@H](NC(=O)[C@H](C)NC(=O)[C@@H](NC(=O)[C@H](CCC(N)=O)NC(=O)/C=C/C(=O)N[C@@H](C)C(=O)NCC(=O)N[C@@H](Cc1ccccc1)C(=O)O)C1CCCCC1)C(N)=O (HELM PEPTIDE1{[C[C@H](NC(=O)/C=C/C(=O)[*:2])C(=O)NCC(=O)N[C@@H](Cc1ccccc1)C(=O)O].Q.[O=C([C@@H](N[*:1])C1CCCCC1)[*:2]].A.V.[am]}$$$$V2.0)	55%	39%
CC(C)C[C@H](NC(=O)[C@H](Cc1ccccc1)NC(=O)[C@H](CC(N)=O)NC(=O)/C=C/C(=O)N[C@@H](C)C(=O)NCC(=O)N[C@@H](Cc1ccccc1)C(=O)O)C(=O)N[C@H](C(N)=O)C(C)C (HELM PEPTIDE1{[C[C@H](NC(=O)/C=C/C(=O)[*:2])C(=O)NCC(=O)N[C@@H](Cc1ccccc1)C(=O)O].N.F.L.V.[am]}$$$$V2.0)	58%	64%
CC(=O)NC[C@H](NC(=O)/C=C/C(=O)NCC(=O)NCC(=O)N[C@@H](Cc1ccccc1)C(=O)O)C(=O)N[C@H](C(=O)N[C@@H](CC(C)C)C(=O)N[C@H](C(N)=O)C(C)C)c1ccccc1 (HELM PEPTIDE1{[O=C(/C=C/C(=O)[*:2])NCC(=O)NCC(=O)N[C@@H](Cc1ccccc1)C(=O)O].[O=C([C@H](CN[*:3])N[*:1])[*:2]].[Phg].L.V.[am]}|PEPTIDE2{[ac]}$PEPTIDE1,PEPTIDE2,2:R3-1:R2$$$V2.0)	38%	66%
CC(C)C[C@H](NC(=O)[C@H](CCC(N)=O)NC(=O)/C=C/C(=O)NCC(=O)NCC(=O)N[C@@H](Cc1ccccc1)C(=O)O)C(=O)N[C@@H](C)C(=O)N[C@H](C(N)=O)C(C)C (HELM PEPTIDE1{[O=C(/C=C/C(=O)[*:2])NCC(=O)NCC(=O)N[C@@H](Cc1ccccc1)C(=O)O].Q.L.A.V.[am]}$$$$V2.0)	40%	38%
CC(C)[C@H](NC(=O)[C@@H](NC(=O)[C@@H](NC(=O)[C@H](CCC(N)=O)NC(=O)/C=C/C(=O)NCC(=O)NCC(=O)N[C@@H](Cc1ccccc1)C(=O)O)c1ccccc1)C(C)C)C(N)=O (HELM PEPTIDE1{[O=C(/C=C/C(=O)[*:2])NCC(=O)NCC(=O)N[C@@H](Cc1ccccc1)C(=O)O].Q.[Phg].V.V.[am]}$$$$V2.0)	63%	45%
